ChEMBL document CHEMBL2062385, “Bone-targeting glycol and NSAIDS ester prodrugs of rhein: synthesis, hydroxyapatite affinity, stability, anti-inflammatory, ulcerogenicity index and pharmacokinetics studies” (Eur J Med Chem, 2012)
The source made the active and inactive calls. The rule behind the calls is not given here.

Assays:
[1] = test system: Mus musculus; assay: Antiinflammatory activity in Kunming mouse assessed as inhibition of xylene-induced auricle tumefaction at 0.2 mmol/kg, po qd administered prior to challenge for 5 days measured 30 mins post challenge; format: functional
In short: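 Male Kunming mice (18-22 g), ten per group, dosed once daily for 5 days at 0.2 mmol/kg; controls got 0.9% NaCl. A 7 mm filter soaked in xylene was held on the right ear for 30 s, 1 h after the last dose. Mice were killed 30 min later and 7 mm ear punches taken. Inhibition = (1 − a/b)×100%, from tumefaction degree of control and test groups.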

[2] = Prodrug conversion at pH 7.4 assessed as hydrolysis up to 24 hrs by HPLC analysis; format: physicochemical; settings: buffer, pH 7.4, 24 h
In short: (§1)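 Prodrugs held at 37 °C for up to 24 h in phosphate-buffered saline adjusted to pH 1.2 or pH 7.4. Samples taken at set intervals. Released parent drugs quantified by C18 HPLC with methanol/0.1% H3PO4 90:10 (pH 2.3), 25 °C, 1.0 mL/min, 254 nm. Run in triplicate.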

[3] = test system: Hydroxyapatite; assay: Binding affinity to bone mineral hydroxyapatite after 30 mins by RP-HPLC analysis
In short: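 Each compound (10 mL, 0.1 mmol/L in water) stirred vigorously with 20, 40 or 80 mg hydroxyapatite for 30 min. Then analysed by HPLC on C18 with methanol/0.1% H3PO4 90:10 (pH 2.3), 25 °C, 1.0 mL/min, 254 nm detection. n = 3.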

[4] = Prodrug conversion at pH 1.2 assessed as hydrolysis up to 24 hrs by HPLC analysis; format: physicochemical; settings: buffer, pH 1.2, 24 h; in short: as §1
[5] = test system: Mus musculus; assay: Ulcerogenic activity in Kunming mouse assessed as ulcer index at 1 mmol/kg, po measured after 4 hrs; format: toxicity, organism-based; settings: in vivo
In short: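 Kunming mice of either sex (18-22 g), ten per group, fasted from food and water for 24 h. Then given 1.0 mmol/kg orally as a suspension in 1% methylcellulose. Killed at 4 h; stomachs fixed 30 min in 10% formaldehyde, opened along the greater curvature and ulcers measured under a magnifier. Ulcer index = summed lesion length (mm) per stomach averaged over 10 animals.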

[6] = test system: Rattus norvegicus; assay: MRT (0 to infinity) in Sprague-Dawley rat assessed as rhein at 10 mg/kg, po; format: ADME, organism-based; set-up: dose 10 mg/kg, route oral; settings: in vivo
In short: (§2)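 SD rats of either sex (200 ± 20 g), six per group, dosed by gastric intubation after recovery from anesthesia. Arterial blood (~0.5 mL) drawn predose and at 0.17, 0.33, 0.5, 0.75, 1, 1.5, 2, 2.5, 3, 4, 5, 7 and 9 h. Plasma separated at once by centrifugation. Rhein in plasma measured by HPLC with diode-array detection.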

[7] = Tmax in Sprague-Dawley rat at 5.26 mg/kg, po; format: ADME, organism-based; set-up: dose 5.26 mg/kg, route oral; settings: in vivo; in short: as §2
[8] = test system: Rattus norvegicus; assay: Tmax in Sprague-Dawley rat assessed as rhein at 10 mg/kg, po; format: ADME, organism-based; set-up: dose 10 mg/kg, route oral; settings: in vivo; in short: as §2
[9] = AUC (0 to infinity) in Sprague-Dawley rat at 5.26 mg/kg, po; format: ADME, organism-based; set-up: time infinity, dose 5.26 mg/kg, route oral; settings: plasma; in short: as §2
[10] = test system: Rattus norvegicus; assay: AUC (0 to infinity) in Sprague-Dawley rat assessed as rhein at 10 mg/kg, po; format: ADME, organism-based, Plasma; set-up: time infinity, dose 10 mg/kg, route oral; settings: in vivo; in short: as §2
[11] = AUC (0 to 9 hrs) in Sprague-Dawley rat at 5.26 mg/kg, po; format: ADME, organism-based; set-up: time < 9 hr, dose 5.26 mg/kg, route oral; settings: plasma; in short: as §2
[12] = test system: Rattus norvegicus; assay: Half life in Sprague-Dawley rat assessed as rhein at 10 mg/kg, po; format: ADME, organism-based; set-up: dose 10 mg/kg, route oral; settings: in vivo; in short: as §2
[13] = Half life in Sprague-Dawley rat at 5.26 mg/kg, po; format: ADME, organism-based; set-up: dose 5.26 mg/kg, route oral; settings: in vivo; in short: as §2
[14] = test system: Rattus norvegicus; assay: AUC (0 to 9 hrs) in Sprague-Dawley rat assessed as rhein at 10 mg/kg, po; format: ADME, organism-based, Plasma; set-up: time < 9 hr, dose 10 mg/kg, route oral; settings: in vivo; in short: as §2
[15] = Cmax in Sprague-Dawley rat at 5.26 mg/kg, po; format: ADME, organism-based; set-up: dose 5.26 mg/kg, route oral; settings: in vivo; in short: as §2
[16] = test system: Rattus norvegicus; assay: MRT (0 to 9 hrs) in Sprague-Dawley rat assessed as rhein at 10 mg/kg, po; format: ADME, organism-based; set-up: dose 10 mg/kg, route oral; settings: in vivo; in short: as §2
[17] = MRT (0 to 9 hrs) in Sprague-Dawley rat at 5.26 mg/kg, po; format: ADME, organism-based; set-up: dose 5.26 mg/kg, route oral; settings: in vivo; in short: as §2
[18] = test system: Rattus norvegicus; assay: Cmax in Sprague-Dawley rat assessed as rhein at 10 mg/kg, po; format: ADME, organism-based; set-up: dose 10 mg/kg, route oral; settings: in vivo; in short: as §2
[19] = MRT (0 to infinity) in Sprague-Dawley rat at 5.26 mg/kg, po; format: ADME, organism-based; set-up: dose 5.26 mg/kg, route oral; settings: in vivo; in short: as §2
[20] = AUC (0 to 9 hrs) in Sprague-Dawley rat at 10 mg/kg, po; format: ADME, organism-based; set-up: time < 9 hr, dose 10 mg/kg, route oral; settings: plasma; in short: as §2
[21] = Cmax in Sprague-Dawley rat at 10 mg/kg, po; format: ADME, organism-based; set-up: dose 10 mg/kg, route oral; settings: in vivo; in short: as §2
[22] = MRT (0 to 9 hrs) in Sprague-Dawley rat at 10 mg/kg, po; format: ADME, organism-based; set-up: dose 10 mg/kg, route oral; settings: in vivo; in short: as §2
[23] = Tmax in Sprague-Dawley rat at 10 mg/kg, po; format: ADME, organism-based; set-up: dose 10 mg/kg, route oral; settings: in vivo; in short: as §2
[24] = MRT (0 to infinity) in Sprague-Dawley rat at 10 mg/kg, po; format: ADME, organism-based; set-up: dose 10 mg/kg, route oral; settings: in vivo; in short: as §2
[25] = Half life in Sprague-Dawley rat at 10 mg/kg, po; format: ADME, organism-based; set-up: dose 10 mg/kg, route oral; settings: in vivo; in short: as §2
[26] = AUC (0 to infinity) in Sprague-Dawley rat at 10 mg/kg, po; format: ADME, organism-based; set-up: time infinity, dose 10 mg/kg, route oral; settings: plasma; in short: as §2

Drug metabolism [2]	Activity [3]	Drug metabolism [4]	SMILES	inhibition in vivo at 200 µmol/kg [1] [%]	other results
Active	Active	Active	O=C(OCCOCCOCCO)c1cc(O)c2c(c1)C(=O)c1cccc(O)c1C2=O	17.4	
Active	Active	Active	CC(=O)Oc1ccccc1C(=O)OCCOC(=O)c1cc(O)c2c(c1)C(=O)c1cccc(O)c1C2=O	19.6	
Active	Active	Active	CC(C)Cc1ccc(C(C)C(=O)OCCOC(=O)c2cc(O)c3c(c2)C(=O)c2cccc(O)c2C3=O)cc1 (stereo not given)	41.2	UI [5]: 5.8
Active	Active	Active	CC(=O)Oc1cccc2c1C(=O)c1c(OC(C)=O)cc(C(=O)OCCO)cc1C2=O	16	
Active	Active	Active	CC(C)Cc1ccc(C(C)C(=O)OCCOCCOCCOC(=O)c2cc(O)c3c(c2)C(=O)c2cccc(O)c2C3=O)cc1 (stereo not given)	33.9	UI [5]: 5.8
Active	Active	Active	CC(=O)Oc1cccc2c1C(=O)c1c(OC(C)=O)cc(C(=O)OCCOCCO)cc1C2=O	15	
Active	Active	Active	O=C(OCCOCCO)c1cc(O)c2c(c1)C(=O)c1cccc(O)c1C2=O	17.2	
Active	Active	Active	CC(C)Cc1ccc(C(C)C(=O)OCCOCCOC(=O)c2cc(O)c3c(c2)C(=O)c2cccc(O)c2C3=O)cc1 (stereo not given)	32.7	UI [5]: 5.8
	Active	Active	O=C(O)c1cc(O)c2c(c1)C(=O)c1cccc(O)c1C2=O [RHEIN]		MRT [6]: 5.699 h; Tmax [7]: 2.04 h; Tmax [8]: 2.917 h; AUC(0-inf) [9]: 1380 ng·h/mL; AUC [10]: 1.394 µg·h/mL; AUC(0-t) at 9 h [11]: 1170 ng·h/mL; t1/2 [12]: 2.771 h; half-life [13]: 74.3 min; AUC [14]: 1.178 µg·h/mL; Cmax [15]: 432 ng/mL; MRT [16]: 4.291 h; MRT last [17]: 2.92 h; Cmax [18]: 0.291 µg/mL; MRT inf [19]: 3.78 h
Active	Active	Active	COc1ccc2cc(C(C)C(=O)OCCOC(=O)c3cc(O)c4c(c3)C(=O)c3cccc(O)c3C4=O)ccc2c1 (stereo not given)	23.9	AUC(0-t) at 9 h [20]: 4420 ng·h/mL; Cmax [21]: 1090 ng/mL; MRT last [22]: 3.46 h; Tmax [23]: 1.75 h; MRT inf [24]: 4.23 h; half-life [25]: 131 min; UI [5]: 5.8; AUC(0-inf) [26]: 4860 ng·h/mL
Active	Active	Active	CC(=O)Oc1cccc2c1C(=O)c1c(OC(C)=O)cc(C(=O)OCCOCCOCCO)cc1C2=O	19.5	
Active	Active	Active	O=C(OCCO)c1cc(O)c2c(c1)C(=O)c1cccc(O)c1C2=O	13.9	

Second part, the compound before the results:

SMILES	Drug metabolism [2]	Activity [3]	Drug metabolism [4]	inhibition in vivo at 200 µmol/kg [1] [%]	other results
CC(=O)Oc1cccc2c1C(=O)c1c(OC(C)=O)cc(C(=O)OCCOCCOCCOC(=O)C(C)c3ccc(CC(C)C)cc3)cc1C2=O (stereo not given)	Active	Active	Active	29.3	
CC(=O)Oc1cccc2c1C(=O)c1c(OC(C)=O)cc(C(=O)O)cc1C2=O [DIACEREIN]		Active		29.2	
COc1ccc2c(c1)c(CC(=O)OCCOC(=O)c1cc(OC(C)=O)c3c(c1)C(=O)c1cccc(OC(C)=O)c1C3=O)c(C)n2C(=O)c1ccc(Cl)cc1	Active	Active	Active	23.4	
COc1ccc2cc(C(C)C(=O)OCCOC(=O)c3cc(OC(C)=O)c4c(c3)C(=O)c3cccc(OC(C)=O)c3C4=O)ccc2c1 (stereo not given)	Active	Active	Active	24.4	
CC(=O)Oc1ccccc1C(=O)OCCOC(=O)c1cc(OC(C)=O)c2c(c1)C(=O)c1cccc(OC(C)=O)c1C2=O	Active	Active	Active	19.9	
O=C(Cc1ccccc1Nc1c(Cl)cccc1Cl)OCCOC(=O)c1cc(O)c2c(c1)C(=O)c1cccc(O)c1C2=O	Active	Active	Active	43.9	
CC(=O)Oc1cccc2c1C(=O)c1c(OC(C)=O)cc(C(=O)OCCOC(=O)Cc3ccccc3Nc3c(Cl)cccc3Cl)cc1C2=O	Active	Active	Active	44	
CC(=O)Oc1cccc2c1C(=O)c1c(OC(C)=O)cc(C(=O)OCCOC(=O)C(C)c3ccc(CC(C)C)cc3)cc1C2=O (stereo not given)	Active	Active	Active	35.2	
CC(C)Cc1ccc(C(C)C(=O)O)cc1 (stereo not given) [IBUPROFEN]	Active	inactive		32	UI [5]: 8.3
CC(=O)Oc1cccc2c1C(=O)c1c(OC(C)=O)cc(C(=O)OCCOCCOC(=O)C(C)c3ccc(CC(C)C)cc3)cc1C2=O (stereo not given)	Active	Active	Active	33	
O=C(O)Cc1ccccc1Nc1c(Cl)cccc1Cl [DICLOFENAC]				41.9	
